Measured values collected from several papers.
Each line is one published result; the experiments were not run side by side.
Cell line: PC-3
Observed: cell growth or viability

Structure (SMILES)	assay	conditions	IC50
COc1cc(C(=O)c2nc(-c3cccc4c3CC(=O)N4)c[nH]2)cc(OC)c1OC	MTS	72 h	0.0186 µM
CC(=NNC(=O)c1cc(-c2ccccc2)n(-c2ccc(S(N)(=O)=O)cc2)n1)c1ccc(C)cc1	fluorescence	48 h	19.2 µM
CC1(P2(=O)CCCCC2)CCCCC1	MTT	72 h	> 100 µM
COc1cc(C(=O)c2nc(-c3cccc4c3CCN4)c[nH]2)cc(OC)c1OC	MTS	72 h	0.022 µM
CC1(P2(=O)CCCCC2)C=CCC=C1	MTT	72 h	> 100 µM
COc1cc(C(=O)c2nc(-c3cccc4[nH]ccc34)c[nH]2)cc2c1OC=CO2	MTS	72 h	0.0102 µM
NS(=O)(=O)c1ccc(-n2nc(C(=O)NN3C(=O)c4ccccc4C3=O)cc2-c2ccccc2)cc1	fluorescence	48 h	54.4 µM
CC(C)c1ccc(/C=C2\N=C(SCC(=O)O)N(c3ccccc3)C2=O)cc1	MTT		50 µg/mL
NS(=O)(=O)c1ccc(-n2nc(C(=O)NN3C(=O)CCC3=O)cc2-c2ccccc2)cc1	fluorescence	48 h	36.2 µM
COc1cc(C(=O)c2nc(-c3cccc4[nH]cnc34)c[nH]2)cc(OC)c1OC	MTS	72 h	0.0158 µM
CS(=O)(=O)NCCCCN=C=S	MTT	24 h	25.4 µM
Nc1cc2cccnc2c2ncccc12	MTT	48 h, dark	6.2 µM
CC(=NNC(=O)c1cc(-c2ccccc2)n(-c2ccc(S(N)(=O)=O)cc2)n1)c1ccc(Br)cc1	fluorescence	48 h	48 µM
COc1cc(C(=O)c2nc(-c3ccsc3)c[nH]2)cc(OC)c1OC	MTS	72 h	0.0873 µM
O[C@@H]1[C@@H](O)[C@H](Nc2cc3cccnc3c3ncccc23)OC[C@H]1O	MTT	48 h, dark	3.9 µM
COc1ccc(C=NNC(=O)c2cc(-c3ccccc3)n(-c3ccc(S(N)(=O)=O)cc3)n2)cc1OC	fluorescence	48 h	27.1 µM
COc1cc(C(=O)c2nc(-c3cccc4[nH]nnc34)c[nH]2)cc(OC)c1OC	MTS	72 h	0.0203 µM
NS(=O)(=O)c1ccc(-n2nc(-c3nnc(CCl)o3)cc2-c2ccccc2)cc1	fluorescence	48 h	36.2 µM
CC(C)Cc1ccc([C@H](C)C(=O)O)cc1	SRB	72 h	553 µM
